Source: PubChem BioAssay (several laboratories)
CHOP UPR activ – apoptotic UPR (CHOP) activation; CHO-CHOP luciferase reporter, luminescence; percent of tunicamycin response over DMSO baseline; 0.34% of 330,000 active; AID 449763; activation, % at 10 µM;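 active = at 10 µM dose, activation of 40% or more, normalized to positive control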;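 also: 100% = tunicamycin at 10 µg/mL and 0% = DMSO alone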
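System: CHO-CHOP luciferase reporter cell line | Buffer or medium: F12 medium containing 10% fetal bovine serum | Doses: One dose, 10 µM in 0.5% DMSO | Times: 6 h compound exposure at 37 °C after overnight seeding | Signal: Luciferase luminescence | Read-out: % activation vs tunicamycin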
697 NFkB inh – inhibitors of the PMA/ionomycin-induced NF-kB reporter in 697 B cells; 697 B-cell NF-kB luciferase reporter, 16 h; inhibition, % at 4 µM; 0.33% of 330,000 active; AID 435022; in the data active = inhibition above about 35%
XBP1 UPR activ – adaptive UPR (XBP1) activation. CHO-XBP1 luciferase reporter, IRE1-XBP1 UPR activation, luminescence; percent of tunicamycin response, DMSO as zero. activation, % at 20 µM. 0.33% of 330,000 active. AID 463104;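 active = versus positive control, 20 µM dose yields 30% or more activation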;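 also: 100% = tunicamycin at 10 µg/mL and 0% = DMSO only wells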
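Material: CHO cell line with stable XBP1 luciferase reporter; buffer or medium: F12 medium containing 10% fetal bovine serum; compound: single point, 20 µM final compound, 1% DMSO; incubation: 6 h treatment, 37 °C; measured by: glow luminescence from Steady-Glo reagent; evaluation: activation, % of tunicamycin; control set: tunicamycin high, DMSO low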
CHOP inhibitor – CHOP inhibition in unfolded protein response. CHO-K1 CHOP-promoter luciferase, tunicamycin-induced, 15-18 h. inhibition, % at 10 µM. 3.8% of 220,000 active;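 active = compounds that reduced the stress-induced luciferase reporter signal by more than about 70% of percent inhibition, limit read from the data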;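 also: 0% = tunicamycin plus vehicle and 100% = wells without tunicamycin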
Jurkat NFkB inh – inhibitors of the PMA/ionomycin-induced NF-kB reporter in Jurkat cells; inhibition, % at 4 µM; AID 435003; 0.53% of 330,000 active; PMA/ionomycin-induced NF-kB luciferase reporter, luminescence; in the data active = inhibition above about 50%
CHOP confirm – confirmation of CHOP induction inhibitors; CHO-CHOP promoter luciferase reporter, tunicamycin-induced, luminescence; AID 504437; inhibition, % at 10 µM; 45% of 2,100 active; shares compounds with CHOP inhibitor;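 active = mean of three repeat readings of reporter signal inhibition above a set limit, cut at about 70% in these data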;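 also: 0% = tunicamycin plus vehicle and 100% = wells lacking tunicamycin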
* marks the source's active call; other numbers are inactive results; . = not tested or not shown. Only a selection was taken, and hits are over-represented in it overall.

SMILES	CHOP UPR activ	697 NFkB inh	XBP1 UPR activ	CHOP inhibitor	Jurkat NFkB inh	CHOP confirm
CCc1nnc(NC(=O)CSc2ccc(-c3nc4ccc(C)cc4[nH]3)cn2)s1	1	-8	2	100*	-98	1
Nc1ccc(C23CC4CC(CC(O)(C4)C2)C3)cc1	-1	-20	-4	12	-2	.
COc1ccc(Cn2ccnc2SCC(=O)NC2CCCC2)cc1	-1	-16	6	.	-3	.
O=C(N/C(=C\c1cccc([N+](=O)[O-])c1)C(=O)N1CCOCC1)c1ccco1	1	22	1	.	15	.
O=C(OCCN=C1NS(=O)(=O)c2ccccc21)c1ccccc1F	0	-3	0	.	13	.
CCc1ccc(S(=O)(=O)/N=C2/C=C(Sc3ncn[nH]3)C(=O)c3ccccc32)cc1	.	.	.	108*	.	-141
O=C(N/N=C/c1ccccn1)c1cc(-c2ccc3ccccc3c2)n[nH]1	2	-25	3	103*	-13	114*
O=C(Nc1nnc(-c2ccccc2)s1)c1ccc(F)cc1	5	-61	-1	103*	-4	36
Cc1cccc(Nc2nc(N)c([N+](=O)[O-])c(N3CC(C)CC(C)C3)n2)c1 (configuration not stated)	1	-31	3	103*	1	118*
Cc1cccc(-c2noc(CN(C(=O)c3ccc4c(c3)OCO4)C(C)C)n2)c1	-1	-28	2	32	8	.
COc1cc2c(cc1OC)C1Cc3ccc(OC)c(OC)c3CN1CC2 (configuration not stated)	0	-11	2	12	-13	.
COc1ccc(C(=O)c2ccc(OC)c(OC)c2)cc1OC	1	-31	1	13	-10	.
COc1ccc(CC2(CO)CCN(CC3=Cc4cc(Cl)ccc4OC3)CC2)cc1	6	-17	-1	102*	35	105*
O=C(Nc1ccc2c(c1)OCCO2)c1cc(-c2ccccn2)nc2ccc(Br)cc12	1	12	3	101*	-8	2
O=S(=O)(N/N=C/c1ccc(Cl)cc1)c1ccc(Cc2ncc(C(F)(F)F)cc2Cl)s1	-1	14	1	100*	11	91*
Cc1ccc(NS(=O)(=O)c2cc(NC(=O)c3ccc4c(c3)NC(=O)CS4)ccc2Cl)c(C)c1	4	-2	7	39	18	.
CSc1cccc(NC(=O)COc2cccc3ccccc23)c1	0	21	3	106*	11	16
COc1ccc(Cn2cnc3c(N)c(C)c(C)cc32)cc1	3	-7	0	5	-8	.
CSCCNC(=O)c1ccc2nc(C3CCCCC3)oc2c1	4	-60	1	.	-14	.
Cc1cccc(CCNC(=O)C2CCN(S(=O)(=O)N3CCOCC3)CC2)c1	0	14	-2	.	11	.
NC(=O)c1ccccc1OCC(=O)Nc1ccc2c(c1)CCC2	4	-45	-1	.	-41	.
CCOC(=O)c1ccccc1NC(=O)COC(=O)CCCOc1ccccc1	1	-14	-1	.	-14	.
Cc1ccc(C(=O)Oc2oc(-c3ccco3)nc2C=Nc2ccccc2)cc1	.	.	.	102*	.	-24
O=C(Cc1ccc(-c2ccccc2)cc1)NCc1cccnc1	-2	-15	0	4	47	.
O=C(COc1ccc(Cl)cc1)Nc1ccccc1C(=O)NCc1ccco1	6	-16	4	97*	2	-8
SMILES	CHOP UPR activ	697 NFkB inh	XBP1 UPR activ	CHOP inhibitor	Jurkat NFkB inh	CHOP confirm
O=C(N/N=C/c1c[nH]c2ccccc12)c1cc(-c2ccccc2)n[nH]1	-1	17	3	14	6	.
CCCCn1c(SCC(=O)NC(=O)Cc2ccccc2)nc2ccccc2c1=O	1	19	-2	.	20	.
O=C(Nc1ccc(-c2nc3ccccc3[nH]2)cc1)c1ccc2c(c1)OCO2	13	-81	12	105*	-46	27
O=C(NC(c1ccc(Cl)cc1)c1cc(Cl)c2cccnc2c1O)c1cccnc1 (configuration not stated)	.	.	.	110*	.	38
O=C(/C=C/c1cccc(C(F)(F)F)c1)Nc1cccc(C(F)(F)F)c1	5	-21	6	97*	-11	100*
O=[N+]([O-])c1ccccc1C1Nc2cccc3cccc(c23)N1	4	-55	1	106*	-23	12
Cc1ccc(S(=O)(=O)Nc2ccc(Cl)cc2)cc1NC(=O)c1cc2c(s1)CCCC2	2	-1	-4	104*	6	66
Cc1ccc(O)c(-c2cc(-c3cccc(F)c3)n[nH]2)c1	4	-46	4	102*	-22	12
CC1Sc2ccc(S(=O)(=O)CCC(=O)NCc3cccs3)cc2NC1=O (configuration not stated)	1	11	-2	.	5	.
CCOc1cc(/C=N/N=C/c2ccc(O)c(OCC)c2)ccc1O	0	-3	-3	.	-10	.
CC(C)(C)c1cc(C(c2cccnc2)N2CCN(CCO)CC2)cc(C(C)(C)C)c1O (configuration not stated)	-9	-23	-9	110*	-12	-60
C/C(=N\NC(=O)c1ccccn1)c1ccc(Cl)cc1	0	-137	-3	-16	-124	.
CC(C)(C)SCCNC(=O)COc1ccc(Cl)cc1	-1	-61	-4	13	-23	.
COc1ccc(OC)c(N=c2ssnc2Cl)c1	1	-16	0	107*	-9	-6
Cc1ccc(NC(=O)Nc2nnc(-c3ccncc3)s2)cc1C	1	-33	3	104*	-20	68
Cc1cccc(Nc2nc(N)c([N+](=O)[O-])c(N3CCC(C)CC3)n2)c1	2	-7	4	104*	5	30
COc1ccccc1-n1cc([C@@H]2C[C@H]3CN(c4ccccc4)C(=O)[C@]34CCCN24)cn1	-4	17	-2	102*	-4	104*
COc1cc(C=O)ccc1OCCCOc1ccc([N+](=O)[O-])cc1	-1	-7	-2	39	3	.
CC(=O)c1sc2nsc(SCCN3CCCC3)c2c1N	2	2	2	25	-3	.
CC(C)(C)OC(=O)CNC(=O)c1[nH]cnc1C(=O)Nc1ccc(Cl)cc1	-1	-22	-1	100*	-2	77*
C(=N\Nc1nc(N2CCCCCC2)nc(N2CCCCCC2)n1)/c1ccccc1	0	1	1	42	-1	.
